Data taken from ChEMBL document CHEMBL1139822, “Cytotoxicity of the novel spin trapping compound 5-ethoxycarbonyl-3,5-dimethyl-pyrroline N-oxide (3,5-EDPO) and its derivatives” (Bioorg Med Chem Lett, 2007).

What was measured:
[1] = test system: SW480; assay: Cytotoxicity against human SW480 cells at 50 mM after 24 hrs; assay type: functional
Method in brief: (§1)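 Human colon carcinoma SW480 cultures were exposed to spin traps at 10 to 100 mM for 24 h. Cytotoxicity was read as the dose-dependent loss in cell number. LDH released into the culture supernatant was also measured and expressed per cell as % of non-treated control. Apoptotic nuclei were stained to distinguish necrosis from apoptosis.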

[2] = test system: Hepatocyte; assay: Cytotoxicity in primary rat hepatocytes assessed as decrease in number of hepatocytes after 24 hrs; assay type: cell-based; set-up: scale not given: the % may be the effect or the level left
[3] = test system: Hepatocyte; assay: Cytotoxicity in primary rat hepatocytes assessed as increase in LDH release after 24 hrs; assay type: cell-based
[4] = test system: SW480; assay: Cytotoxicity against human SW480 cells at 100 mM after 24 hrs; assay type: functional; method in brief: as §1

For CCCOC(=O)C1(C)CC(C)C=[N+]1[O-] (stereo unspecified), the Activity [1] was under 25%.
CC1C=[N+]([O-])C(C)(C(=O)OC(C)C)C1 (stereo unspecified) was tested, and the Activity [2] was 60%, the Activity [3] was “Active” and the Activity [1] was under 25%.
In the case of CCOC(=O)C1(C)C(C)CC=[N+]1[O-] (stereo unspecified), the Activity [2] is reported as 60%, the Activity [3] is reported as “Active” and the Activity [1] is reported as under 25%.
In the case of CCCOC(=O)C1(C)C(C)CC=[N+]1[O-] (stereo unspecified), the Activity [4] is reported as 95%.
With CCOC(=O)C1(C)CC(C)C=[N+]1[O-] (stereo unspecified) the Activity [2] was 60%, the Activity [3] was “Active” and the Activity [1] was under 25%.
